These results are taken from ChEMBL document CHEMBL1121799, “Beta-adrenoceptor stimulant properties of amidoalkylamino-substituted 1-aryl-2-ethanols and 1-(aryloxy)-2-propanols” (1981).

Assay [1] is filed under the species Canis familiaris. The experiment in a line: Selectivity is expressed as the ratio of ED50 on hind limb perfusion pressure to the ED50 on heart rate. Format: functional, Canis lupus familiaris. In outline:
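Cardioselectivity is the ratio of ED50 for HLPP to ED50 for HR. Both come from cumulative iv dose-response curves in pentobarbital-anesthetized dogs with a pump-perfused hind limb and a cardiotachometer reading HR.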

The species named for assay [2] is Canis familiaris. Nature of the assay: Intrinsic sympathomimetic activity (ISA), calculated as the percent of maximum change in hind limb perfusion pressure (HLPP). The format is functional, Canis lupus familiaris, Hindlimb. The essentials: (§1)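 Same anesthetized, ventilated dog preparation with a pump-perfused left hind limb. An isoproterenol curve was run first. About 45 min later, once HR and HLPP had returned to control, cumulative iv doses of test compound in saline were given. ISA is the maximum HR or HLPP change produced by the compound, expressed as a percentage of the isoproterenol maximum.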

Assay [3] has as its system Canis familiaris. Nature of the assay: Effective dose required for the maximum hind limb perfusion pressure(HLPP) in anesthetized dogs. Format: functional. Conditions: Canis lupus familiaris, Hindlimb. In outline:
(§2)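 Anesthetized dogs on pentobarbital (20 mg/kg iv, then 2 mg/kg iv every 30 min), ventilated with 40% O2 in air. Left hind limb pump-perfused from the abdominal aorta, heparin 500 IU/kg iv. HR from a lead II ECG-driven cardiotachometer. Arterial pCO2 held at 34-42 mmHg and pH 7.35-7.43. Cumulative iv doses in saline. ED50 taken from dose-response curves of peak HR or HLPP change.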

For assay [4], the species on record is Canis familiaris. Nature of the assay: Intrinsic sympathomimetic activity (ISA, calculated as the percent of maximum change in heart rate (HR). Format: functional, Canis lupus familiaris. In outline: as §1
Assay [5] relates to Canis familiaris. Nature of the assay: Effective dose required for the maximum heart rate in anesthetized dogs. Format: functional. Conditions: Canis lupus familiaris. The essentials:
as §2

Molecules are shown by their SMILES.

Usually ED50 stands for the dose at which the effect has come halfway, by size or by number of responders. Turning to `CC(C)NCC(O)c1cc(O)cc(O)c1` (centres undefined) [METAPROTERENOL], the Selectivity in the assay filed under Canis familiaris [1] is recorded as 1. For the same compound, the ISA is recorded as 100% in the assay listed under Canis familiaris [2] and 83% in the assay filed under Canis familiaris [4]. For the same compound, the ED50 with Canis familiaris [3] and in the assay with Canis familiaris [5] was 0.014 µmol/kg in each case.
Regarding `CC(C)NCC(O)c1ccc(O)c(CO)c1` (centres undefined), in the assay listed under Canis familiaris [1], the Selectivity turned out to be 0.04. In addition, the ISA in the assay listed under Canis familiaris [2] and in the assay listed under Canis familiaris [4] was 100% in each case. Moreover, the ED50 in the assay on Canis familiaris [3] was found to be 0.009 µmol/kg; in the assay with Canis familiaris [5], 0.222 µmol/kg.
Regarding `O=C(NCCNCC(O)c1cccc(O)c1)Nc1ccccc1.O=C(O)C(=O)O` (centres undefined), in the assay filed under Canis familiaris [1], the Selectivity is listed as 2. The values for the ISA in the assay listed under Canis familiaris [2] and in the assay filed under Canis familiaris [4] were 55% and 42%, respectively. Moreover, the ED50 with Canis familiaris [3] worked out at 0.286 µmol/kg; with Canis familiaris [5], 0.143 µmol/kg.
Take `CC(C)C(=O)NCCNCC(O)COc1ccc(O)c(CO)c1.O=C(O)C(=O)O` (centres undefined): the Selectivity in the assay filed under Canis familiaris [1] is 6.3. Moreover, the ISA in the assay listed under Canis familiaris [2] is on record as 30%; in the assay filed under Canis familiaris [4], 26%. Further, the figures for the ED50 in the assay with Canis familiaris [3] and with Canis familiaris [5] were 0.27 µmol/kg and 0.043 µmol/kg, respectively.
The matching figures for `CC(C)NC(=O)NCCNCC(O)COc1ccc(O)cc1.O=C(O)C(=O)O` (centres undefined): 0.8, 26%, 60%, 0.193 µmol/kg and 0.235 µmol/kg.
With `CC(C)C(=O)NCCNCC(O)c1cc(O)cc(O)c1.O=C(O)C(=O)O` (centres undefined), the Selectivity in the assay filed under Canis familiaris [1] is 3. Further, the ISA is recorded as 100% in the assay listed under Canis familiaris [2] and 89% in the assay listed under Canis familiaris [4]. The ED50 with Canis familiaris [3] turned out to be 0.105 µmol/kg; in the assay with Canis familiaris [5] it was 0.035 µmol/kg.
As to `O=C(NCCNCC(O)COc1ccc(O)c(CO)c1)Nc1ccccc1.O=C(O)C(=O)O` (centres undefined), the Selectivity in the assay filed under Canis familiaris [1] turned out to be 2.5. In addition, the ISA in the assay filed under Canis familiaris [2] is given as 32%; in the assay listed under Canis familiaris [4], 42%. Further, the ED50 in the assay on Canis familiaris [3] came out at 0.112 µmol/kg; with Canis familiaris [5] it was 0.045 µmol/kg.
The matching figures for `CC(C)C(=O)NCCNCC(O)c1ccc(O)cc1.O=C(O)C(=O)O` (centres undefined): 1.3, 82%, 90%, 0.071 µmol/kg and 0.056 µmol/kg.
With `O=C(NCCNCC(O)c1cc(O)cc(O)c1)Nc1ccccc1.O=C(O)C(=O)O` (centres undefined), in the assay filed under Canis familiaris [1], the Selectivity was found to be 1. The ISA in the assay filed under Canis familiaris [2] is on record as 100%; in the assay listed under Canis familiaris [4], 80%. The ED50 in the assay on Canis familiaris [3] and in the assay on Canis familiaris [5] was 0.755 µmol/kg throughout.
With `CC(C)NCC(O)c1cccc(O)c1` (centres undefined) [METATEROL], in the assay listed under Canis familiaris [1], the Selectivity was 1.9. In addition, the ISA in the assay listed under Canis familiaris [2] and in the assay listed under Canis familiaris [4] was 100% throughout. Also, the ED50 was found to be 0.138 µmol/kg in the assay with Canis familiaris [3] and 0.071 µmol/kg in the assay on Canis familiaris [5].
Take `CC(C)NCC(O)COc1ccc(O)c(CO)c1.O=C(O)C(=O)O` (centres undefined): in the assay listed under Canis familiaris [1], the Selectivity is reported as 1.5. For the same compound, the ISA is on record as 55% in the assay listed under Canis familiaris [2] and 44% in the assay filed under Canis familiaris [4]. Moreover, the ED50 in the assay on Canis familiaris [3] turned out to be 0.098 µmol/kg; with Canis familiaris [5], 0.067 µmol/kg.
The matching figures for `CC(C)C(=O)NCCNCC(O)COc1ccc(O)cc1.O=C(O)C(=O)O` (centres undefined): 3.9, 40%, 30%, 0.078 µmol/kg and 0.02 µmol/kg.
For `CN(C)S(=O)(=O)NCCNCC(O)COc1ccc(O)cc1.O=C(O)C(=O)O` (centres undefined), the Selectivity in the assay filed under Canis familiaris [1] is 2.5. In addition, the ISA in the assay filed under Canis familiaris [2] and in the assay filed under Canis familiaris [4] was 80% throughout. In addition, the ED50 in the assay on Canis familiaris [3] came to 0.175 µmol/kg; with Canis familiaris [5] it was 0.069 µmol/kg.
`CC(C)NCC(O)COc1ccc(O)c(O)c1.O=C(O)C(=O)O` (centres undefined): the Selectivity in the assay filed under Canis familiaris [1] is 1. Further, the ISA in the assay filed under Canis familiaris [2] and in the assay filed under Canis familiaris [4] was 100% each time. Also, the ED50 in the assay on Canis familiaris [3] and with Canis familiaris [5] was 0.0012 µmol/kg throughout.
In the case of `CC(C)NCC(O)c1ccc(O)cc1` (centres undefined) [DETERENOL], the Selectivity in the assay listed under Canis familiaris [1] was determined as 7.7. Further, the ISA in the assay filed under Canis familiaris [2] was 55%; in the assay filed under Canis familiaris [4], 88%. Also, the ED50 was 0.077 µmol/kg in the assay with Canis familiaris [3] and 0.01 µmol/kg in the assay on Canis familiaris [5].
For the compound `COCCNC(=O)NCCNCC(O)COc1ccc(O)cc1.O=C(O)C(=O)O` (centres undefined), in the assay listed under Canis familiaris [1], the Selectivity came to 2.5. Further, the ISA in the assay listed under Canis familiaris [2] is 58%; in the assay listed under Canis familiaris [4], 74%. The 50% effective dose (ED50) with Canis familiaris [3] was found to be 0.052 µmol/kg; in the assay on Canis familiaris [5] it was 0.021 µmol/kg.
The matching figures for `Cl.O=C(NCCNCC(O)COc1ccc(O)cc1)N(CCO)CCO` (centres undefined): 16, 42%, 41%, 2.33 µmol/kg and 0.145 µmol/kg.
The matching figures for `O=C(NCCO)NCCNCC(O)COc1ccc(O)cc1.O=C(O)C(=O)O` (centres undefined): 3.1, 49%, 69%, 0.236 µmol/kg and 0.077 µmol/kg.
As to `CC(C)NC[C@H](O)COc1ccc(O)cc1` [PRENALTEROL], the ISA is 31% in the assay filed under Canis familiaris [2] and 56% in the assay listed under Canis familiaris [4]. Also, the ED50 in the assay on Canis familiaris [3] was 0.006 µmol/kg; in the assay with Canis familiaris [5], 0.031 µmol/kg.
Consider `O=C(NCCNCC(O)c1ccc(O)cc1)Nc1ccccc1.O=C(O)C(=O)O` (centres undefined), for which the Selectivity in the assay filed under Canis familiaris [1] was 2.3. For the same compound, the ISA in the assay listed under Canis familiaris [2] is given as 70%; in the assay filed under Canis familiaris [4], 71%. The figures for the 50% effective dose (ED50) in the assay on Canis familiaris [3] and with Canis familiaris [5] were 0.228 µmol/kg and 0.098 µmol/kg, respectively.
`O=C(Cc1ccccc1)NCCNCC(O)COc1ccc(O)cc1.O=C(O)C(=O)O` (centres undefined): the Selectivity in the assay listed under Canis familiaris [1] stood at 3.3. Moreover, the ISA in the assay listed under Canis familiaris [2] and in the assay filed under Canis familiaris [4] was 40% in each case. In addition, the ED50 was found to be 0.09 µmol/kg in the assay on Canis familiaris [3] and 0.027 µmol/kg in the assay with Canis familiaris [5].
For `O=C(NCCNCC(O)COc1cc(O)cc(O)c1)Nc1ccccc1.O=C(O)C(=O)O` (centres undefined), in the assay listed under Canis familiaris [1], the Selectivity is reported as >135. For the same compound, the ISA in the assay filed under Canis familiaris [2] was 0%; in the assay filed under Canis familiaris [4], 28%. Moreover, the ED50 with Canis familiaris [3] was > 5.5 µmol/kg; in the assay on Canis familiaris [5], 0.041 µmol/kg.
For `CC(C)C(=O)NCCNCC(O)c1ccc(O)c(O)c1.O=C(O)C(=O)O` (centres undefined), in the assay listed under Canis familiaris [1], the Selectivity turned out to be 2.4. For the same compound, the ISA in the assay listed under Canis familiaris [2] was 100%; in the assay listed under Canis familiaris [4] it was 84%. The ED50 in the assay with Canis familiaris [3] turned out to be 0.006 µmol/kg; in the assay with Canis familiaris [5], 0.0025 µmol/kg.
Consider `O=C(NCCNCC(O)COc1cccc(O)c1)Nc1ccccc1.O=C(O)C(=O)O` (centres undefined), for which, in the assay listed under Canis familiaris [1], the Selectivity was >170. Moreover, the ISA in the assay filed under Canis familiaris [2] is 0%; in the assay filed under Canis familiaris [4] it was 21%. Also, the ED50 with Canis familiaris [3] was > 1.5 µmol/kg; in the assay on Canis familiaris [5], 0.009 µmol/kg.
For the compound `CC(C)C(=O)NCCNCC(O)COc1cccc(O)c1.O=C(O)C(=O)O` (centres undefined), the Selectivity in the assay filed under Canis familiaris [1] amounted to 1.2. Further, the ISA in the assay listed under Canis familiaris [2] was 33%; in the assay filed under Canis familiaris [4] it was 25%. In addition, the ED50 is 0.26 µmol/kg in the assay on Canis familiaris [3] and 0.209 µmol/kg in the assay with Canis familiaris [5].
The matching figures for `CN(CCO)C(=O)NCCNCC(O)COc1ccc(O)cc1.Cl` (centres undefined): 33, 48%, 43%, 1.17 µmol/kg and 0.037 µmol/kg.
As for `O=C(NCCNCC(O)c1ccc(O)c(O)c1)Nc1ccccc1.O=C(O)C(=O)O` (centres undefined), the Selectivity in the assay listed under Canis familiaris [1] is listed as 6. For the same compound, the ISA in the assay listed under Canis familiaris [2] and in the assay filed under Canis familiaris [4] was 100% throughout. The ED50 with Canis familiaris [3] amounted to 0.0054 µmol/kg; in the assay on Canis familiaris [5], 0.0009 µmol/kg.
Regarding `CC(C)C(=O)NCCNCC(O)c1ccc(O)c(CO)c1.O=C(O)C(=O)O` (centres undefined), the Selectivity in the assay filed under Canis familiaris [1] was determined as 2. For the same compound, the ISA in the assay listed under Canis familiaris [2] is 100%; in the assay listed under Canis familiaris [4], 85%. For the same compound, the ED50 was found to be 0.152 µmol/kg with Canis familiaris [3] and 0.077 µmol/kg in the assay on Canis familiaris [5].
